Measurements reported in ChEMBL document CHEMBL3351588, “Design, synthesis and biological evaluation of N-alkyl or aryl substituted isoindigo derivatives as potential dual cyclin-dependent kinase 2 (CDK2)/glycogen synthase kinase 3β (GSK-3β) phosphorylation inhibitors” (Eur J Med Chem, 2014).
The source made the active and inactive calls. The calls are words filed in the database; no cut-off is given here.

What was measured:
K562 [1] = experiment: Induction of cell cycle arrest in human K562 cells assessed as accumulation at G2/M phase at 30 uM after 24 hrs by propidium iodide staining based flow cytometry (reference value: 18.96%); format: functional
K562 [2] = experiment: Induction of apoptosis in human K562 cells assessed as early apoptotic cells level at 15 uM after 48 hrs by Annexin V-FITC/propidium iodide staining based flow cytometry (reference value: 0.24%); format: functional
Method in brief: (§1)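 K562 cells exposed for 24 h or 48 h to 0, 5.0, 10.0, 15.0, 20.0 or 30.0 µM; vehicle DMSO 0.5% v/v. Cells stained with FITC-Annexin V, then counterstained with PI, and analysed by FACScan flow cytometry. Quadrants: Annexin V−/PI− viable; Annexin V+/PI− early apoptotic; Annexin V+/PI+ late apoptotic/necrotic.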

K562 [3] = experiment: Induction of apoptosis in human K562 cells assessed as necrotic cells level at 20 uM after 24 hrs by Annexin V-FITC/propidium iodide staining based flow cytometry (reference value: 0.0%); format: functional; method in brief: as §1
K562 [4] = experiment: Induction of apoptosis in human K562 cells assessed as viable cells level at 5 uM after 48 hrs by Annexin V-FITC/propidium iodide staining based flow cytometry (reference value: 99.21%); format: functional; method in brief: as §1
K562 [5] = experiment: Induction of cell cycle arrest in human K562 cells assessed as accumulation at G2/M phase at 20 uM after 24 hrs by propidium iodide staining based flow cytometry (reference value: 18.96%); format: functional
K562 [6] = experiment: Induction of cell cycle arrest in human K562 cells assessed as reduction in accumulation at G2/M phase after 24 hrs by propidium iodide staining based flow cytometry; format: functional
K562 [7] = experiment: Induction of apoptosis in human K562 cells assessed as early apoptotic cells level at 20 uM after 48 hrs by Annexin V-FITC/propidium iodide staining based flow cytometry (reference value: 0.24%); format: functional; method in brief: as §1
L1210 = experiment: Cytotoxicity against mouse L1210 cells after 48 hrs by SRB assay; format: functional, cell-based; details: L1210, 48 h
Method in brief: (§2)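 Cells seeded at 5 × 10³ per well and allowed to attach for 12 h, then exposed to a range of drug concentrations in their own medium for 48 h. Fixed with ice-cold TCA for 1 h at 4 °C, washed, then stained with 0.4% SRB for 30 min at room temperature. IC50 is the mean of three independent experiments.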

K562 [8] = experiment: Induction of apoptosis in human K562 cells assessed as early apoptotic cells level at 30 uM after 48 hrs by Annexin V-FITC/propidium iodide staining based flow cytometry (reference value: 0.24%); format: functional; method in brief: as §1
K562 [9] = experiment: Induction of necrosis in human K562 cells after 24 hrs by Annexin V-FITC/propidium iodide staining based flow cytometry; format: functional, cell-based
Method in brief: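 Cells exposed to 0, 5.0, 10.0, 15.0, 20.0 or 30.0 μM for 24 h, or 0.5% DMSO. Stained with FITC–Annexin V and PI counterstain, then read by flow cytometry. Annexin V+/PI− scored as early apoptotic; Annexin V+/PI+ scored as late apoptotic/necrotic.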

K562 [10] = experiment: Induction of apoptosis in human K562 cells assessed as late apoptotic cells level at 20 uM after 24 hrs by Annexin V-FITC/propidium iodide staining based flow cytometry (reference value: 0.79%); format: functional; method in brief: as §1
K562 [11] = experiment: Induction of apoptosis in human K562 cells assessed as late apoptotic cells level at 15 uM after 48 hrs by Annexin V-FITC/propidium iodide staining based flow cytometry (reference value: 0.54%); format: functional; method in brief: as §1
K562 [12] = experiment: Induction of apoptosis in human K562 cells assessed as late apoptotic cells level at 10 uM after 24 hrs by Annexin V-FITC/propidium iodide staining based flow cytometry (reference value: 0.79%); format: functional; method in brief: as §1
K562 [13] = experiment: Induction of apoptosis in human K562 cells assessed as late apoptotic cells level at 30 uM after 48 hrs by Annexin V-FITC/propidium iodide staining based flow cytometry (reference value: 0.54%); format: functional; method in brief: as §1
K562 [14] = experiment: Induction of apoptosis in human K562 cells after 24 hrs by Annexin V-FITC/propidium iodide staining based flow cytometry; format: functional, cell-based; method in brief: as §1
K562 [15] = experiment: Induction of cell morphological changes in human K562 cells assessed as nuclei compaction at 5 to 30 uM after 24 hrs by Hoechst 33342/propidium iodide staining based inverted fluorescence microscopy; format: functional
Method in brief: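 Cells treated for 24 h with 5.0–30.0 μM or with 0.5% DMSO, then collected and washed with PBS. Stained with Hoechst 33342 (5.0 μg/mL, 10 min, 37 °C), then with PI (10.0 μg/mL, 10 min, room temperature, dark). Nuclei scored by fluorescence microscopy as condensed/bright, fragmented, or PI-positive.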

K562 [16] = experiment: Cytotoxicity against human K562 cells after 48 hrs by SRB assay; format: functional, cell-based; details: K562, 48 h; method in brief: as §2
A549 = experiment: Cytotoxicity against human A549 cells after 48 hrs by SRB assay; format: functional, cell-based; details: A549, 48 h; method in brief: as §2
K562 [17] = experiment: Induction of apoptosis in human K562 cells assessed as viable cells level at 20 uM after 24 hrs by Annexin V-FITC/propidium iodide staining based flow cytometry (reference value: 97.64%); format: functional; method in brief: as §1
K562 [18] = experiment: Induction of apoptosis in human K562 cells assessed as early apoptotic cells level at 10 uM after 48 hrs by Annexin V-FITC/propidium iodide staining based flow cytometry (reference value: 0.24%); format: functional; method in brief: as §1
K562 [19] = experiment: Induction of cell cycle arrest in human K562 cells assessed as accumulation at G0/G1 phase at 20 uM after 24 hrs by propidium iodide staining based flow cytometry (reference value: 36.14%); format: functional
[20] = target: Glycogen synthase kinase-3 beta (Homo sapiens) (UniProt P49841); experiment: Inhibition of GSK3beta Ser9 phosphorylation in human K562 cells at 5 to 30 uM after 24 hrs by Western blotting method; format: cell-based
Chain of Glycogen synthase kinase-3 beta (Homo sapiens) (P49841 whole entry, looked up): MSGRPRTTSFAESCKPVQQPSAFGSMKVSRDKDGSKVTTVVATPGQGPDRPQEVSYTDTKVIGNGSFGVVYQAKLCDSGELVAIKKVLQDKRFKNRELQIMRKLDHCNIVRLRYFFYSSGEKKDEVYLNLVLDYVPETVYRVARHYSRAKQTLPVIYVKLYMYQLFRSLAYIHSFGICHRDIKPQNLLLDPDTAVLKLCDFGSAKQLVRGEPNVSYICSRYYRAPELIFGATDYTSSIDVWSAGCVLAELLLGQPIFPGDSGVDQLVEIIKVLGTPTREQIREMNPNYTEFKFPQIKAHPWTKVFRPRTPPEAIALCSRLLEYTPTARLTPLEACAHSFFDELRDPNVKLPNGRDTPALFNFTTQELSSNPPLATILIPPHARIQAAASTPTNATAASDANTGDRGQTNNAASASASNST

K562 [21] = experiment: Induction of necrosis in human K562 cells after 48 hrs by Annexin V-FITC/propidium iodide staining based flow cytometry; format: functional, cell-based
K562 [22] = experiment: Induction of cell cycle arrest in human K562 cells assessed as accumulation at S phase after 24 hrs by propidium iodide staining based flow cytometry; format: functional
K562 [23] = experiment: Induction of cell cycle arrest in human K562 cells assessed as accumulation at G0/G1 phase at 10 uM after 24 hrs by propidium iodide staining based flow cytometry (reference value: 36.14%); format: functional
K562 [24] = experiment: Induction of apoptosis in human K562 cells assessed as early apoptotic cells level at 10 uM after 24 hrs by Annexin V-FITC/propidium iodide staining based flow cytometry (reference value: […]); format: functional
K562 [25] = experiment: Induction of apoptosis in human K562 cells assessed as early apoptotic cells level at 5 uM after 24 hrs by Annexin V-FITC/propidium iodide staining based flow cytometry (reference value: […]); format: functional
K562 [26] = experiment: Induction of cell cycle arrest in human K562 cells assessed as accumulation at S phase at 20 uM after 24 hrs by propidium iodide staining based flow cytometry (reference value: 44.90%); format: functional
K562 [27] = experiment: Induction of apoptosis in human K562 cells assessed as late apoptotic cells level at 10 uM after 48 hrs by Annexin V-FITC/propidium iodide staining based flow cytometry (reference value: 0.54%); format: functional; method in brief: as §1
K562 [28] = experiment: Induction of apoptosis in human K562 cells assessed as viable cells level at 30 uM after 48 hrs by Annexin V-FITC/propidium iodide staining based flow cytometry (reference value: 99.21%); format: functional; method in brief: as §1
[29] = Cytotoxicity against human HCT116 cells after 48 hrs by SRB assay; format: functional, cell-based; details: HCT-116, 48 h; method in brief: as §2

With `COc1ccc(N2C(=O)/C(=C3/C(=O)Nc4ccccc43)c3ccccc32)cc1` the Activity (K562 [1]) was 11.8%, the Activity (K562 [2]) was 2.1% and the Activity (K562 [3]) was 0.01%. For the same compound, the Activity (K562 [4]) was 97.78%, the Activity (K562 [5]) was 11.65% and the Activity (K562 [6]) was “Dose-dependent effect”. It also gave an Activity (K562 [7]) of 5.51%, an IC50 (L1210) of 102 µM and an Activity (K562 [8]) of 19.3%. For the same compound, the Activity (K562 [9]) was “Dose-dependent effect”, the Activity (K562 [10]) was 12.65% and the Activity (K562 [11]) was 2.2%. The Activity (K562 [12]) was 2.45%, the Activity (K562 [13]) was 42.09% and the Activity (K562 [14]) was “Dose-dependent effect”. For the same compound, the Activity (K562 [15]) was “Active”, the IC50 (K562 [16]) was 7.8 µM and the IC50 (A549) was 31.9 µM. The Activity (K562 [17]) was 72.9%, the Activity (K562 [18]) was 1.68% and the Activity (K562 [19]) was 32.01%. The inhibition [20] was “Dose-dependent effect”, the Activity (K562 [21]) was “Dose-dependent effect” and the Activity (K562 [22]) was “Dose-dependent effect”. It also gave an Activity (K562 [23]) of 34.81%, an Activity (K562 [24]) of 4.4% and an Activity (K562 [25]) of 2.25%. The Activity (K562 [26]) was 56.34%, the Activity (K562 [27]) was 1.39% and the Activity (K562 [28]) was 62.69%. For the same compound, the IC50 [29] was greater than 200 µM.
